The text below walks through data of PubChem BioAssay AID588678 (Southern Research Specialized Biocontainment Screening …, 2011).

For the test, the target named is M18 aspartyl aminopeptidase (Plasmodium falciparum 3D7). The test is described as follows: inhibition of P. falciparum M18 aspartyl aminopeptidase – biochemical, QFRET fluorogenic substrate, dose response (AID 588678). The conditions noted are these: recombinant PFM18AAP, H-Glu-NHMec fluorogenic substrate cleavage. In short, it runs like this:
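assay system = recombinant PFM18AAP enzyme | quantity = enzyme 5 µg/mL | schedule = enzyme reaction with compounds, 90 min at room temperature | technique = fluorescence, ex 370 nm, em 460 nm | evaluation = % inhibition and fitted IC50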

Activity calls are given as the source filed them.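 How the source made its calls: active means inhibition of 30% or more at any tested concentration; inactive means the rest.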

As for `COc1ccc(CCN2CCN(C)CC2)cc1OC`, the inhibition entry (at 100 µM (top of the series)) is “inactive”.

With `COc1ccc(CCNc2c3ccccc3nc3ccccc23)cc1`, the inhibition result (at 100 µM (top of the series)) was “inactive”.

Take `COc1ccc(CCNc2ccnc3ccccc23)cc1OC`: the inhibition entry (at 100 µM (top of the series)) is “inactive”.

Turning to `O=C(c1ccco1)N1CCN(Cc2cc(=O)c(O)c[nH]2)CC1`, the inhibition entry (at 100 µM (top of the series)) is “inactive”.

With `COc1ccc(CCN2CCc3ccccc3C2)cc1OC`, the inhibition result (at 100 µM (top of the series)) is “inactive”.

In the case of `COc1ccc(CCNc2ccc3ccccc3c2)cc1OC`, the inhibition entry (at 100 µM (top of the series)) is “inactive”.

Turning to `COc1ccc(CCNC2CCN(C)CC2)cc1OC`, under “at 100 µM (top of the series)”, the inhibition entry was “inactive”.

Take `Cc1nc(NCCc2ccc(O)c(O)c2)c2c3c(sc2n1)CCC3`: the half-maximal inhibitory concentration (IC50) was 13.9 µM.

With `O=C1c2ccc3c4c(ccc(c24)C(=O)N1O)CC3`, the inhibition result (at 50 µM (top of the series)) is “inactive”.

With `COc1ccc(CC(=O)O)cc1OC`, the inhibition entry (at 100 µM (top of the series)) was “inactive”.

Turning to `COc1ccc2c(c1)C(=O)C(N)CC2` (stereo not drawn), the half-maximal inhibitory concentration (IC50) was 74.5 µM.

Take `COc1ccc(-c2csc(-c3ccccc3)n2)cc1OC`: the inhibition result (at 100 µM (top of the series)) is “inactive”.

For `Oc1ccc(CCNc2c3c(nc4ccccc24)CCCC3)cc1O`, the IC50 is 10.2 µM.

In the case of `COc1ccc(CCNc2cncc3ccccc23)cc1OC`, the inhibition entry (at 100 µM (top of the series)) is “inactive”.

In the case of `CC(C)(C)C(=O)OCc1nc(-c2ccc(O)c(O)c2)cs1`, the IC50 is 13.1 µM.

As for `CN(CCc1ccc(O)c(O)c1)c1ccncc1`, the half-inhibitory concentration (IC50) is 8.38 µM.

Turning to `Oc1ccc(CCNC(c2ccccc2)c2ccccc2)cc1O`, the IC50 is 10.5 µM.

With `COc1ccc(-c2nc(-c3ccccc3)c(-c3ccccc3)[nH]2)cc1OC`, the inhibition entry (at 100 µM (top of the series)) was “inactive”.

Take `Oc1ccc(CCNc2cccc3ccccc23)cc1O`: the IC50 was 5.4 µM.

On to `Cc1ccc(-c2nc(-c3ccc(O)c(O)c3)cs2)cc1`, for which the IC50 was 9.45 µM.

Take `COc1ccc(CCCNc2c3ccccc3nc3ccccc23)cc1OC`: the inhibition entry (at 100 µM (top of the series)) is “inactive”.

With `COc1ccc(CCNc2cccc3ccccc23)cc1OC`, the inhibition result (at 100 µM (top of the series)) is “inactive”.

For the compound `O=c1ccn(CCNc2c3ccccc3nc3ccccc23)cc1OCc1ccccc1`, under “at 100 µM (top of the series)”, the inhibition entry is “inactive”.

For `Oc1ccc(CCCNc2c3ccccc3nc3ccccc23)cc1O`, the IC50 was 27.9 µM.

As to `COc1ccc(CCN(C)c2c3ccccc3nc3ccccc23)cc1OC`, the inhibition result (at 100 µM (top of the series)) is “inactive”.

`COc1ccc(CCNC2CCN(Cc3ccccc3)CC2)cc1OC`: under “at 100 µM (top of the series)”, the inhibition result was “inactive”.

As for `Cc1c(-c2ccccc2)[nH]c(-c2ccc(O)c(O)c2)[n+]1O`, the IC50 is 17 µM.

Consider `O=C(O)CCCCNc1c2ccccc2nc2ccccc12`, for which the inhibition entry (at 50 µM (top of the series)) was “inactive”.

On to `Oc1ccc(CCNc2c3ccccc3nc3ccccc23)cc1`, for which the inhibition result (at 100 µM (top of the series)) was “inactive”.

With `O=C(c1ccco1)N1CCN(Cc2cc(=O)c(O)co2)CC1`, where the note is “at 100 µM (top of the series)”, the inhibition entry is “inactive”.

Consider `NCc1cc2c3c(c(=O)oc2c(O)c1O)CCC3`, for which the inhibition entry (at 100 µM (top of the series)) was “inactive”.

In the case of `Oc1ccc(CCN2CCc3ccccc3C2)cc1O`, the 50% inhibitory concentration (IC50) is 22.3 µM.

Consider `COc1ccc(CCNc2c3ccccc3nc3ccccc23)cc1OC`, for which the inhibition entry (at 100 µM (top of the series)) is “inactive”.

In the case of `O=c1cc(CN2CCN(Cc3ccccc3)CC2)c2ccc(O)c(O)c2o1`, the concentration for half-maximal inhibition (IC50) was 49.1 µM.

Consider `COc1ccc(CCNc2ccncc2)cc1OC`, for which the inhibition entry (at 100 µM (top of the series)) was “inactive”.

Turning to `CCOc1cccc(-c2nc(-c3ccc(O)c(O)c3)cs2)c1`, the half-inhibitory concentration (IC50) is 9.57 µM.

Regarding `COc1ccc(CNc2c3ccccc3nc3ccccc23)cc1OC`, the inhibition result (at 100 µM (top of the series)) is “inactive”.

As for `O=S1(=O)c2ccccc2-c2cc(-c3nc(-c4ccc(O)c(O)c4)[nH]c3-c3ccccc3)ccc21`, the 50% inhibitory concentration (IC50) is 16.9 µM.

As for `Cc1c(O)c(=O)ccn1CCNc1c2ccccc2nc2ccccc12`, the inhibition entry (at 100 µM (top of the series)) is “inactive”.

As to `COc1cccc(CCNc2c3ccccc3nc3ccccc23)c1`, the inhibition result (at 100 µM (top of the series)) is “inactive”.

`CN(CCc1ccc(O)c(O)c1)c1ccnc2ccccc12`: the 50% inhibitory concentration (IC50) was 4.85 µM.

Consider `CCC(C)C(=O)Nc1ccccc1N` (stereo not drawn), for which the inhibition result (at 100 µM (top of the series)) is “inactive”.

For `CCC(C)c1ccc(N)c(O)c1` (stereo not drawn), the IC50 is 19.5 µM.

Take `COc1ccc(CCN(C)c2ccncc2)cc1OC`: the inhibition result (at 100 µM (top of the series)) is “inactive”.

As for `NCCNc1c2ccccc2nc2ccccc12`, the inhibition entry (at 100 µM (top of the series)) is “inactive”.

For the compound `Oc1ccc(CCNc2cncc3ccccc23)cc1O`, the IC50 was 11.4 µM.

For `Cc1c(OCc2ccccc2)c(=O)ccn1CCNc1c2ccccc2nc2ccccc12`, the inhibition entry (at 100 µM (top of the series)) was “inactive”.

For the compound `COc1ccc(CCC(=O)O)cc1OC`, the inhibition result (at 100 µM (top of the series)) is “inactive”.

Consider `CCC(C)C(=O)Nc1ccccc1O` (stereo not drawn), for which the inhibition result (at 100 µM (top of the series)) was “inactive”.

In the case of `COc1ccc(CCN(C)CCc2ccccc2)cc1OC`, the inhibition entry (at 100 µM (top of the series)) was “inactive”.

For `O=C(O)CCCNc1c2ccccc2nc2ccccc12`, the inhibition entry (at 50 µM (top of the series)) was “inactive”.

`O=C1OCCN1CCc1nc(-c2ccc(O)c(O)c2)cs1`: the IC50 is 8.07 µM.

On to `Oc1ccc(CNc2c3ccccc3nc3ccccc23)cc1O`, for which the inhibition result (at 100 µM (top of the series)) is “inactive”.

For `COc1ccc(CCN(C)c2ccnc3ccccc23)cc1OC`, the inhibition entry (at 100 µM (top of the series)) is “inactive”.

Consider `O=c1ccc2cc(O)c(O)cc2o1`, for which the IC50 was 44.2 µM.

As to `Oc1ccc(CCNC2CCN(Cc3ccccc3)CC2)cc1O`, the 50% inhibitory concentration (IC50) was 26.6 µM.

For the compound `O=c1cc(CO)oc(CN2CCCCC2)c1O`, the inhibition result (at 100 µM (top of the series)) was “inactive”.

Turning to `COc1ccc(-c2csc(-c3ccccc3OC)n2)cc1OC`, the inhibition entry (at 100 µM (top of the series)) was “inactive”.

`Nc1cc(C(=O)c2ccccc2)ccc1O`: the half-maximal inhibitory concentration (IC50) was 51.4 µM.

On to `Oc1ccc(CCNc2ccc3ccccc3c2)cc1O`, for which the half-maximal inhibitory concentration (IC50) was 11.6 µM.

On to `Oc1ccc(-c2csc(Cc3cc4ccccc4[nH]3)n2)cc1O`, for which the concentration for half-maximal inhibition (IC50) was 12.6 µM.

Turning to `COc1ccc(CCNc2c3c(nc4ccccc24)CCCC3)cc1OC`, the inhibition entry (at 100 µM (top of the series)) is “inactive”.

Consider `COc1cccc(-c2nc(-c3ccc(OC)c(OC)c3)cs2)c1`, for which the inhibition result (at 100 µM (top of the series)) is “inactive”.
